Assay results published in ChEMBL document CHEMBL1821692, “Synthesis and evaluation of diarylthiazole derivatives that inhibit activation of sterol regulatory element-binding proteins” (J Med Chem, 2011).
Converted amounts (≈) assume the structure as drawn. The source made the active and inactive calls. The calls are words filed in the database; no cut-off is given here.

What was measured:
[1] = Aqueous solubility of the compound at pH 3 after 24 hrs by LC-MS/MS analysis; assay type: physicochemical; details: buffer, pH 3, 24 h
How it was run: (§1)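 DMSO stock diluted to 250 μM in aqueous buffer at pH 3 or pH 7 and held 24 h. Solution filtered through a 0.22 μm membrane; compound in the filtrate quantified by LC-MS/MS.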

Hepatocyte [2] = assay: Half life in mouse hepatocytes at 1 uM after 90 mins by LC-MS/MS analysis; assay type: ADME, cell-based, Liver; details: 1.5 h
How it was run: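 Compound at 1 μM incubated at 37 °C with shaking in Leibovitz L-15 medium with mouse hepatocytes (3×10^5 cells mL⁻¹), in duplicate. […] Medium-only incubations served as negative controls; 7-ethoxycoumarin and 7-hydroxycoumarin were positive controls for phase I/II activity.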

Hepatocyte [3] = assay: Metabolic stability in mouse hepatocytes at 1 uM after 90 mins by LC-MS/MS analysis; assay type: ADME, cell-based; details: 1.5 h
How it was run: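 Each compound at 1 μM incubated at 37 °C in Leibovitz L-15 medium with mouse hepatocytes (3×10^5 cells mL⁻¹), in duplicate with shaking. […] After centrifugation the supernatant went to LC-MS/MS. Controls were compound in medium alone, and 7-ethoxycoumarin/7-hydroxycoumarin for phase I/II activity.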

[4] = Aqueous solubility of the compound at pH 7 after 24 hrs by LC-MS/MS analysis; assay type: physicochemical; details: buffer, pH 7, 24 h; how it was run: as §1
[5] = Apparent permeability at 10 uM after 4 hrs by PAMPA; assay type: ADME
How it was run: (§2)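 Passive diffusion across 15% soy lecithin in n-dodecane artificial membrane on a filter plate. […] Sandwich incubated 4 h at 37 °C. Acceptor, donor and initial donor solutions quantified by LC-MS/MS; Papp and % membrane retention calculated.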

[6] = Apparent permeability assessed as membrane retention at 10 uM after 4 hrs by PAMPA; assay type: ADME; how it was run: as §2
[7] = target: T1, Sterol regulatory element-binding protein 2 (Homo sapiens) (UniProt Q12772); details: CHO-K1; 1 to 20 uM
T1 sequence (whole entry): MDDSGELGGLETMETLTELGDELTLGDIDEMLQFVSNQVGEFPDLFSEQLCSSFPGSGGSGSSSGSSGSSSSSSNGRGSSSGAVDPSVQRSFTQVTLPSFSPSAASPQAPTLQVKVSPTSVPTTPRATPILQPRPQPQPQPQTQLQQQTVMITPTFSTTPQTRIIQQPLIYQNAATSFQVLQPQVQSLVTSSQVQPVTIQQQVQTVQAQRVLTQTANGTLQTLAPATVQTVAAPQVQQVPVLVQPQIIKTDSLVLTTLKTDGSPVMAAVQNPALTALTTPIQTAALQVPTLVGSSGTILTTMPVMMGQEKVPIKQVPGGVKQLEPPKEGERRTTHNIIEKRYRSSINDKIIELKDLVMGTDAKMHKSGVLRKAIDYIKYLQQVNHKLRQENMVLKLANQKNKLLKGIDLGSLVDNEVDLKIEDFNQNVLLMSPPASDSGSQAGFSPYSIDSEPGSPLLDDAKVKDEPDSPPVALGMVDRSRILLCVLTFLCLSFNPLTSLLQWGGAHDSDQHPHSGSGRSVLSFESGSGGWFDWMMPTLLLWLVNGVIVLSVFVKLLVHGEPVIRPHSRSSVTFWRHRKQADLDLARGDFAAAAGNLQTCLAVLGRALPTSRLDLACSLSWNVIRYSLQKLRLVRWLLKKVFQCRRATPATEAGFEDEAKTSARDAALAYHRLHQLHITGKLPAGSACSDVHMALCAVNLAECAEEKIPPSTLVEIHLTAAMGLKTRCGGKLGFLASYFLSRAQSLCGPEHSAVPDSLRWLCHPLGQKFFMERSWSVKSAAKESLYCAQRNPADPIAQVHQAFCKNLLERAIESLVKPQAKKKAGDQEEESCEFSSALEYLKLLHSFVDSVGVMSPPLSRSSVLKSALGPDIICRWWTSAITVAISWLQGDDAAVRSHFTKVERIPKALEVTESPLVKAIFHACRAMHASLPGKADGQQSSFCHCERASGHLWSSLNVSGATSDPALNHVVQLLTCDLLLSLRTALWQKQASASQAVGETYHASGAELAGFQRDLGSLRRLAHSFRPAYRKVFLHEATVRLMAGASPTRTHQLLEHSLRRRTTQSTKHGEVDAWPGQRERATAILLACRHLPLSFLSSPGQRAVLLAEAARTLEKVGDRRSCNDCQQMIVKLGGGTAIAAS

Compound | solubility [1] [µM] | t1/2 (Hepatocyte [2]) [min] | Stability (Hepatocyte [3]) | solubility [4] [µM] | Papp [5] [×10⁻⁶ cm/s] | Activity [6] [%] | inhibition [7]
CCCc1cc(-c2nc(-c3ccc(NC(C)C)cc3)cs2)ccn1 | > 225 | 22.4 | Stable | 3 (≈ 1.01 µg/mL) | 1.059 | 93.95 | 
CC(=O)CC(c1ccccc1)c1c(O)c2ccccc2oc1=O (stereo not given) [WARFARIN] |  |  |  |  |  | 0 | 
CCCc1cc(-c2nc(-c3ccc(C)cc3)cs2)ccn1 [FATOSTATIN] | 80 (≈ 23.6 µg/mL) | 10.1 | Stable | 2 (≈ 0.589 µg/mL) | 0.7555 | 94 | 
CCCc1cc(-c2nc(-c3ccc(NS(C)(=O)=O)cc3)cs2)ccn1 | > 225 | 44.4 | Stable | 33 (≈ 12.3 µg/mL) | 14.98 | 97.35 | inactive
